Experimental data pooled from the literature.
Lines come from different studies, so protocols differ.
CYP2B6: Cytochrome P450 2B6 (CYP2B6, Homo sapiens, UniProt P20813)
UGT1A6: UDP-glucuronosyltransferase 1A6 (UGT1A6, Homo sapiens, UniProt P19224)

The IC50 of `CCCCCCCCCCCCCCCCOP(=O)([O-])OCC[N+](C)(C)C` is reported as 6.5 µM (HeLa; cell growth or viability, XTT; 72 h).
`Cc1ccn2c(C(=O)N3CCN(Cc4cn(-c5ccc(C(F)(F)F)cc5)nn4)CC3)c(C)nc2c1` gave a CC50 of over 100 µM (HeLa; cell growth or viability, resazurin).
`CCOc1ccccc1C=NNc1nc(-c2ccc(F)cc2)cs1` gave a haemolysis of 0% (haemolysis; human; 10 µM, 30 min, pH 7.4).
For `CCOP(=O)(OCC)[C@@H]1C[C@H](n2cc(Cn3ccc(NC(C)=O)nc3=O)nn2)ON1C` (racemic), the CC50 was over 250 µM (HeLa; cell growth or viability; 72 h).
For `Cc1cccc(F)c1N1CCC(N2Cc3cn(CC(C)(F)F)nc3N(Cc3ccccc3C(F)(F)F)C2=O)CC1`, the IC50 was over 10 µM (CYP2B6; enzyme activity, inhibitor; human, liver microsomes).
For `CCOP(=O)(OCC)[C@@H]1C[C@@H](n2cc(C(=O)OC)nn2)ON1C` (relative stereo), the CC50 was over 100 µM (HEL; cell growth or viability; 72 h).
`C[C@@H]1[C@H](O)[C@@H](C)/C=C/C=C/C=C/C=C/C=C/C=C/C=C/[C@H](O[C@@H]2O[C@H](C)[C@@H](O)[C@H](N)[C@@H]2O)C[C@@H]2O[C@](O)(C[C@@H](O)C[C@@H](O)[C@H](O)CC[C@@H](O)C[C@@H](O)CC(=O)O[C@H]1C)C[C@H](O)[C@H]2C(=O)O` has a haemolysis of 3.73% (haemolysis; human; 0.5 µg/mL, 1 h).
The haemolysis of `Fc1ccc(-c2csc(NN=Cc3ccc(C(F)(F)F)cc3)n2)cc1` is reported as 41% (haemolysis; human; 100 µM, 30 min, pH 7.4).
For `Cc1nc2ccc(Cl)cn2c1C(=O)N1CCN(Cc2cn(-c3ccc(C(F)(F)F)cc3)nn2)CC1`, the CC50 was over 100 µM (HeLa; cell growth or viability, resazurin).
For `Oc1ccc(Cl)cc1C=NNc1nc(-c2ccc(F)cc2)cs1`, the haemolysis was 21.2% (haemolysis; human; 50 µM, 30 min, pH 7.4).
`Cc1nc2ccc(Cl)cn2c1C(=O)N1CCN(CCn2cc(-c3ccc(C(C)(C)C)cc3)nn2)CC1` gave a CC50 of over 100 µM (HeLa; cell growth or viability, resazurin).
For `Fc1ccc(-c2csc(NN=Cc3ccccc3C(F)(F)F)n2)cc1`, the haemolysis was 45.7% (haemolysis; human; 100 µM, 30 min, pH 7.4).
With `Cc1ccc(C(=O)N2CCOC[C@H]2Cc2cccc(-n3nccn3)c2)c(-n2nccn2)c1` the inhibition was 44% (CYP2B6; enzyme activity, inhibitor; human, liver microsomes; 100 µM).
The haemolysis of `COc1c(F)cccc1C=NNc1nc(-c2ccc(F)cc2)cs1` is reported as 36.6% (haemolysis; human; 100 µM, 30 min, pH 7.4).
With `OC(Cn1cncn1)(Cn1cncn1)c1ccc(F)cc1F` the haemolysis was 4.52% (haemolysis; human; 8 µg/mL, 1 h).
The CC50 of `CCOP(=O)(OCC)[C@@H]1C[C@@H](n2cc(Cn3ccc(=O)[nH]c3=O)nn2)ON1C` (racemic) is reported as at least 250 µM (HeLa; cell growth or viability; 72 h).
`C[C@@H](Cn1ccc(-c2ccc(C#N)c(Cl)c2)n1)NC(=O)c1cc([C@@H](C)O)[nH]n1` has an IC50 of over 100 µM (UGT1A6; enzyme activity, inhibitor; human, liver microsomes).
`Cc1ccc(C=NNc2nc(-c3ccc(F)cc3)cs2)o1` gave a haemolysis of 1.2% (haemolysis; human; 10 µM, 30 min, pH 7.4).
`CCOP(=O)(OCC)[C@@H]1C[C@@H](n2cc(Cn3cc(C)c(=O)[nH]c3=O)nn2)ON1C` (racemic) gave a CC50 of over 250 µM (HeLa; cell growth or viability; 72 h).
The CC50 of `CCCc1cn(CCN2CCN(C(=O)c3c(C)nc4cc(C)ccn34)CC2)nn1` is reported as over 100 µM (HeLa; cell growth or viability, resazurin).
With `Fc1ccc(-c2csc(NN=Cc3ccc[nH]3)n2)cc1` the haemolysis was 26.3% (haemolysis; human; 50 µM, 30 min, pH 7.4).
`C=CC(=O)N(C)CCOc1c(N)ncnc1-c1cc(F)cc(NC(=O)c2ccc(C3CC3)cc2F)c1C` gave a Km of 1.3 µM (CYP2B6; enzyme activity, substrate; 10 min, pH 7.4).
The CC50 of `Cc1nc2ccc(Cl)cn2c1C(=O)N1CCN(Cc2cn(-c3cccc(C(F)(F)F)c3)nn2)CC1` is reported as over 100 µM (HeLa; cell growth or viability, resazurin).
`Fc1ccc(-c2csc(NN=Cc3cccs3)n2)cc1` has a haemolysis of 32.4% (haemolysis; human; 50 µM, 30 min, pH 7.4).
`Cc1cc(C)cc(-n2cc(CN3CCN(C(=O)c4c(C)nc5ccc(Cl)cn45)CC3)nn2)c1` gave a CC50 of over 100 µM (HeLa; cell growth or viability, resazurin).
With `CC(=O)c1cc(C(=O)N[C@@H](C)Cn2ccc(-c3ccc(C#N)c(Cl)c3)n2)[nH]n1` the IC50 was over 50 µM (UGT1A6; enzyme activity, inhibitor; human, liver microsomes).
`COc1cccc(-n2cc(CN3CCN(C(=O)c4c(C)nc5cc(C)ccn45)CC3)nn2)c1` has a CC50 of over 100 µM (HeLa; cell growth or viability, resazurin).
The IC50 of `COc1ccc(S(=O)(=O)Nc2c(C(=O)Nc3c(C(=O)O)cc(OC)c(OC)c3OC)cc(OC)c(OC)c2OC)cc1` is reported as 95 µM (HeLa; cell growth or viability, XTT; 72 h).
The CC50 of `CCc1ccc(-n2cc(CN3CCN(C(=O)c4c(C)nc5cc(C)ccn45)CC3)nn2)cc1` is reported as over 100 µM (HeLa; cell growth or viability, resazurin).
For `CCOP(=O)(OCC)[C@@H]1C[C@@H](n2cc(-c3ccccc3)nn2)ON1C` (racemic), the CC50 was over 250 µM (HeLa; cell growth or viability; 72 h).
